Series [1] is described as follows: Cmax in CD-1 mouse at 20 mg/kg administered via oral gavage by LC-MS/MS analysis. Type of series: ADME, organism-based. Details: dose 20 mg/kg, route oral. To be noted: in vivo. In outline:
(§1)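 Female CD1 mice, 9 weeks old, oral gavage at 20 mg/kg (5 mL/kg). Fasted overnight, with food returned after the 4-h bleed. Blood sampled retro-orbitally at 0.5, 1, 4, 8 and 24 h, n = 3 per time point. Plasma separated by centrifugation and frozen at -80 °C. Drug level quantified by LC/MS/MS from analyte peak area.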

The test system of the next series is Mus musculus. The series can be described thus: AUC (0 to 24 hrs) in CD-1 mouse at 20 mg/kg administered via oral gavage by LC-MS/MS analysis. Format: ADME, organism-based. Details: time < 24 hr, dose 20 mg/kg, route oral. Conditions: in vivo. The method in brief: as §1
The nature of series [2]: Stability in mouse plasma assessed as parent compound remaining after 4 hrs. Format: ADME, cell-free. To be noted: read-out: Stability.
Series [3] deals with T1, Aspartate aminotransferase, cytoplasmic (Homo sapiens, UniProt P17174). The series is described as follows: Inhibition of GOT1 (unknown origin) using aspartate and alpha-ketoglutarate as substrate after 20 mins by GLOX enzyme-coupled fluorescence assay. The method in brief: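 GOT1 (~1 nM, set per purification for a 20 min linear reaction) with aspartate 4 mM and alpha-ketoglutarate 0.5 mM (KM levels). Glutamate is turned over by GLOX (80 nM), and the H2O2 drives HRP (0.05 U/mL) oxidation of Amplex Red (15 µg/mL). Buffer: 100 mM HEPES, 100 mM KCl. Run 20 min at 37 °C; resorufin fluorescence read at 530/550 nm.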

The nature of series [4]: Half life in CD-1 mouse at 20 mg/kg administered via oral gavage by LC-MS/MS analysis. Format: ADME, organism-based. Conditions: in vivo. The method in brief:
as §1

The target of series [5] is T1, Aspartate aminotransferase, cytoplasmic. The series is described as follows: Inhibition of GOT1 (unknown origin) using aspartate and alpha-ketoglutarate as substrate after 20 mins by MDH1 enzyme-coupled fluorescence assay. The method in brief: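 Oxaloacetate from GOT1 (~1 nM) is reduced by MDH1 (0.3 µg/mL final) using NADH (250 µM final). Loss of NADH fluorescence is read at 340/445 nm. Substrates aspartate 4 mM and alpha-ketoglutarate 0.5 mM. Buffer: 100 mM HEPES, 100 mM KCl. Incubated 20 min at 37 °C. Mean of n = 3.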

Active and inactive are the calls of the source. The calls are words filed in the database; no cut-off is given here.

T1 sequence (P17174 whole entry): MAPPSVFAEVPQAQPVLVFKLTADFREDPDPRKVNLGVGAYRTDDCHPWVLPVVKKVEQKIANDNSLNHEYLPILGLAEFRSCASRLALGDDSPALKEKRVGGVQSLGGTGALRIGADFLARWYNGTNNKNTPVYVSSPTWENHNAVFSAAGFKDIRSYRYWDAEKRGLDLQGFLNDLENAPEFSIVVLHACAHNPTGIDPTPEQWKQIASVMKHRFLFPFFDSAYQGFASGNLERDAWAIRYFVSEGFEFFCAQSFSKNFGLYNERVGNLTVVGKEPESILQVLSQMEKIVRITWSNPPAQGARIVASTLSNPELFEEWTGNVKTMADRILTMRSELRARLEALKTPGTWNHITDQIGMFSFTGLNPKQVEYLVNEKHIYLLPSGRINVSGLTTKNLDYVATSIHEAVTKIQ

On to `O=C(Nc1ccccc1)N1CCN(c2cccc3[nH]ccc23)CC1`, for which the peak level in series [1] (Cmax) was 4130 ng/mL. The exposure (AUC) – broadly, the area under the concentration-time curve, a measure of exposure – in the series with Mus musculus was determined as 11734 ng·h/mL. Moreover, the remaining at 4 h in series [2] was greater than 95%. In series [3], the inhibition result is “Active”. The half-life (as a rule, the time in which the quantity being followed falls by half) in series [4] is 42 min. In addition, in series [5], the IC50 (as a rule, the concentration at which inhibition is half-maximal) was determined as 85 µM.

Source of the values: ChEMBL document CHEMBL4229399, “Discovery and optimization of aspartate aminotransferase 1 inhibitors to target redox balance in pancreatic ductal adenocarcinoma” (Bioorg Med Chem Lett, 2018).
